High-throughput results as filed in PubChem BioAssay.
CRFR2-BP ag: CRF-BP/CRF-R2 complex agonism | HEK293 CRF-R2/CRF-BP, calcium dye fluorescence (FLIPR); percent of saturating CRF peptide response | activation, % at 13.2 µM | 0.46% of 350,000 active | AID 588473;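 active means activation of at least 50%, plus an integration ratio under a set limit after plate pattern correction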
Rpn11 block: inhibitors of human proteasome Rpn11. calls only at 20 µM. AID 588493. 0.59% of 360,000 active. human 26S proteasome, Ub4-pepOG fluorescence polarization; 20S core pre-blocked with epoxomicin. O00487;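 active means inhibition at 20 µM, scaled to each plate's controls, above about 33%, limit read from the data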
CRFR2-BP antag: CRF-BP/CRF-R2 complex antagonism; HEK293 CRF-R2/CRF-BP, CRF-induced calcium fluorescence; inhibition, % at 11.8 µM; 0.59% of 350,000 active;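 active means inhibition of the ligand-induced calcium signal above about 50% at the single tested concentration, limit read from the data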
HNF4A DNA FP: change in binding of human HNF4 alpha to DNA. P41235. HNF4a-FITC DNA binding, fluorescence polarization, 1 h. activity change, % at 10 µM. 0.3% of 360,000 active; in the data active means activity change above about 30%, passing the limit was not always enough
Target sequence (P41235 whole entry, looked up): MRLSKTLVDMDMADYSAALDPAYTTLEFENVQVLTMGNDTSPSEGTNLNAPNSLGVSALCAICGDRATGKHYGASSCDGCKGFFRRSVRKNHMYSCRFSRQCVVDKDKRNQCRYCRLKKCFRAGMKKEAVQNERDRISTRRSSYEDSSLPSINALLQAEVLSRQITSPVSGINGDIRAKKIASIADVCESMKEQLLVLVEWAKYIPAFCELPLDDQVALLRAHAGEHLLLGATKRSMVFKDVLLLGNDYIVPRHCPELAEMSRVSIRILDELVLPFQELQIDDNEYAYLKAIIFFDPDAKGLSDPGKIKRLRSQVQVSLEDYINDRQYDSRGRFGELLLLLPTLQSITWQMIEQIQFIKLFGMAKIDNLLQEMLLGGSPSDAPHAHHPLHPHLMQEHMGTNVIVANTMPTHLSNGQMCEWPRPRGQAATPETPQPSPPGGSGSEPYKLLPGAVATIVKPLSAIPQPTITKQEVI
TPT1 inhibitor: blocks Candida albicans tRNA 2'-phosphotransferase; recombinant caTPT1, FP RNA substrate dephosphorylation; AID 1962; 0.81% of 300,000 active; inhibition, % at 5 µM;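 active means inhibition above the mean of all tested compounds plus 3 SD, set per screening campaign, cut at about 24% in these data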
CSN inh: CSN deneddylation inhibition | Purified CSN, SCF-Nedd8-OG deneddylation, fluorescence polarization | inhibition, % at 12.5 µM | 0.38% of 360,000 active | AID 651999;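 active means pattern-corrected inhibition above about 35%, with an unprinted fluorescence ratio check between 0.5 and 1.5, limit read from the data, passing the limit was not always enough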
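assay system = purified human Csn5 enzyme expressed in HEK293T cells | amount = 0.24 nM enzyme | buffer or medium = Tris/NaCl/DTT buffer, pH 7.5 | reagent = 10 nM SCFSkp2-Nedd8OG | compound = one concentration, 12.5 µM, 0.25% DMSO | times = 90 min reaction at room temperature | signal = FP | read-out basis = % inhibition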
Each line names hits and unclear results; the compound was inactive in the other large screens. The list is not random: actives were taken first. Their share in the collection is about 2.3%.

C=CCc1c(C)nc(-c2ccccc2)nc1N/N=C/c1ccccc1	none
O=c1c2ccccc2nc(/C=C/c2ccccc2)n1CCCO	none
Cn1c(=O)c2cc3c(nc2n(C)c1=O)CC(c1ccccc1)CC3=O (stereo not given)	CRFR2-BP antag 67
CN(C)c1nc(NCc2ccccc2)nc(SCC(=O)Nc2ccccc2Cl)n1	CRFR2-BP antag 58.3
O=C(O)c1ccc(NC2=C(Cl)C(=O)c3ccccc3C2=O)cc1	CRFR2-BP antag 101
Cc1cc2oc(=O)cc(COC(=O)c3n[nH]c4ccccc34)c2cc1C	none
Cc1ccc(N2CC(C(=O)N3CCCc4ccccc43)CC2=O)cc1 (stereo not given)	none
Nc1cc(-c2ccccc2)nn1S(=O)(=O)c1ccc(Br)cc1	CSN inh active
C/C(=N\Nc1nc(N2CCCCC2)nc(N2CCOCC2)n1)c1cccs1	none
O=C(COC(=O)c1c2c(nc3ccccc13)/C(=C/c1ccco1)CC2)NC1CCCC1	none (no result: TPT1 inhibitor)
CCOc1cc(/C=N/O)cc(Br)c1OCc1ccc(Cl)cc1	none
S=c1[nH]nc(C2CCCCC2)n1/N=C/c1ccc(Br)s1	HNF4A DNA FP 35
O=C1c2cccc3c(O)ccc(c23)C(=O)N1Cc1ccco1	CRFR2-BP ag 252 (no result: TPT1 inhibitor)
COc1ccc2oc(C(=O)NCCC(C)C)c(C)c2c1	CRFR2-BP antag 79
COc1ccccc1Cc1c(-c2ccco2)nc2ccc(Cl)cn12	CSN inh 36.1 (no result: CRFR2-BP ag, CRFR2-BP antag, TPT1 inhibitor)
CN1/C(=C\C=O)C(C)(C)c2ccccc21	none
O=C1NC(c2ccc(O)cc2)Nc2ccccc21 (stereo not given)	none
CCCCN1CC(COCc2ccccc2)Oc2cccc(OCCN3C(=O)[C@@H]4[C@H](C3=O)C3C=C[C@H]4C3)c2S1(=O)=O (stereo not given in full)	CRFR2-BP ag 172 (no result: TPT1 inhibitor)
COc1cc(/C=N/NC(=O)c2ccccc2O)ccc1OCC(=O)Nc1ccccc1	CSN inh 48.6
COc1ccc(NC(=O)c2ccccc2NC(=O)c2ccco2)c(OC)c1	none
S=c1[nH]nc(-c2cc(-c3ccco3)[nH]n2)n1-c1ccccc1Cl	CSN inh 36
O=C(NCc1ccc(F)cc1)N1CCc2ccccc2C1	none
CCCCOc1ccc(S(=O)(=O)Nc2ccc(NC(C)=O)cc2)cc1	none
COC(=O)C1=CN(c2c(C)cc(C)cc2C)C(N)=C(C#N)C1c1ccccc1 (stereo not given)	none (no result: CRFR2-BP ag, Rpn11 block, CRFR2-BP antag, TPT1 inhibitor)
O=C(Nc1ccc(F)cc1)N(Cc1ccco1)Cc1cc2cc3c(cc2[nH]c1=O)OCO3	HNF4A DNA FP 41.9
CCc1cccc(C)c1NC(=S)N1CCCCC1c1cccnc1 (stereo not given)	CRFR2-BP ag 53.6
Cc1ccc2[nH]c(C)c(/C=C/c3cc[n+](C)cc3)c2c1	none (not shown: Rpn11 block, TPT1 inhibitor)
CCN(CC)S(=O)(=O)c1ccc2c(c1)N(CC(=O)NCc1ccco1)C(=O)CO2	CRFR2-BP antag 82.7
COc1cccc(-n2c(SCC(=O)N3CCc4ccccc43)nnc2-c2c[nH]c3ccccc23)c1	none
O=C1NC[C@H](CCCCN2CCN(CCC3CCCCC3)C(=O)C2=O)N(CC2CCCCC2)C1=O	none (no result: CRFR2-BP ag, Rpn11 block, CRFR2-BP antag, TPT1 inhibitor)
COC(=O)c1ccccc1CC1Cc2cc3c(cc2C1=O)CCC3 (stereo not given)	none (no result: TPT1 inhibitor)
O=C(NCCC1=CCCCC1)C1CCC(CNc2c(N3CCCC3)c(=O)c2=O)CC1 (stereo not given)	HNF4A DNA FP 29
COc1ccc(C)cc1NC(=O)c1ccoc1C	none
Cc1onc(-c2ccccc2)c1C(=O)NNC(=O)c1ccccc1O	none
Cc1ccc(NC(=O)COC(=O)CCc2nc3ccccc3c(=O)[nH]2)c(Br)c1	none
COc1ccccc1Cc1c(-c2ccco2)nc2ccc(Br)cn12	none (no result: CRFR2-BP ag, CRFR2-BP antag, TPT1 inhibitor)
O=C1C2C3C=CC(C3)C2C(=O)N1CCCCN1C(=O)C2C3C=CC(C3)C2C1=O (stereo not given)	none
CC(=O)c1cccc(NC(=O)CN(C)S(=O)(=O)c2ccc3c(c2)CCC(=O)N3)c1	none
CN(C)c1ccc(N/C=C/C(=O)c2ccccc2)cc1	HNF4A DNA FP 38.4 (not shown: Rpn11 block)
COc1ccccc1/C=C/c1nc(S(=O)(=O)c2ccccc2)c(N(C)C)o1	CRFR2-BP antag 72
Cc1cccc(CSC(Nc2ccc(F)cc2)=C(C#N)C#N)c1	CRFR2-BP ag 72.9, CRFR2-BP antag 67.0
CCOc1ccc(N(C(C)C(=O)Nc2ccc(OC)cc2)S(C)(=O)=O)cc1 (stereo not given)	none
O=C(/C=C/Nc1cccc([N+](=O)[O-])c1)c1cccs1	none
Cc1nc2c(ccc3nc(NC(=O)c4ccc5c(c4)OCCO5)sc32)s1	CSN inh 44.8
CCOc1ccc(N2CC(O)=C(c3nc4ccccc4c(=O)[nH]3)C2=N)cc1	none
Cc1nc2ccccc2n1-c1ccccc1	none
CSc1cccc(NC(C)C(=O)NCc2ccccc2)c1 (stereo not given)	none
COc1cc(C2C=C(c3cccs3)Nc3ncnn32)cc(OC)c1OC (stereo not given)	CRFR2-BP ag 221 (no result: TPT1 inhibitor)
Nc1nc(-c2ccc(Oc3ccccc3)cc2)c(CC(=O)O)s1	CSN inh 42 (not shown: Rpn11 block, TPT1 inhibitor)
O=c1cc(Cc2ccc([N+](=O)[O-])cc2)[nH]c(=O)[nH]1	CRFR2-BP antag 57 (no result: TPT1 inhibitor)
O=C(O)c1ccc(Nc2nc(-c3cc4ccccc4oc3=O)cs2)cc1O	CRFR2-BP ag 61.5 (no result: TPT1 inhibitor)
COc1ccc(-c2sc(Nc3ccccc3)n[n+]2-c2ccc(F)cc2)cc1Br	none
COc1c2c(c(OC)c3ccccc13)[C@@]1(OC2)O[C@H](CCO)C[C@H](O)[C@H]1O	CRFR2-BP antag 101 (no result: TPT1 inhibitor)
N#C/C(=C\c1ccccc1C(=O)O)c1nc2ccccc2[nH]1	none
Fc1ccc(Cc2nnc(-c3cccs3)o2)cc1	none
Cc1cccc(C(=O)NC(=S)NNC(=O)Cc2ccccc2)c1	CRFR2-BP ag 136.5
COC(=O)c1sc(NC(=S)NC(=O)c2cccc(C)c2)nc1C	CRFR2-BP ag 64.6
C[C@H]1CN([C@@H](C)CO)C(=O)CCCn2nncc2CO[C@H]1CN(C)C(=O)Nc1cccc(Oc2ccccn2)c1	none (no result: TPT1 inhibitor)
O=C1c2ccccc2C(=O)N1Cc1ccco1	none
COc1cccc(CNC(=O)CN(c2ccc(C(C)C)cc2)S(=O)(=O)c2c(C)noc2C)c1	CRFR2-BP antag 110
O=Nc1c(O)n(Cc2c(Cl)cccc2Cl)c2ccccc12	CRFR2-BP ag 163
CCC(C)(C)n1nnnc1C(c1cccc(C#N)c1)N1CCN(c2cccc(C)c2C)CC1 (stereo not given)	CRFR2-BP antag 51
O=C(O)c1cc(-c2ccc(/C=C3/SC(=S)N(Cc4ccccc4)C3=O)o2)ccc1Cl	CRFR2-BP ag 209 (not shown: Rpn11 block, TPT1 inhibitor)
CSc1nc(N)nc(SCC(=O)Nc2ccc(Cl)cc2)c1C#N	none
CCOC(=O)N/N=C(/C)c1cccc(-n2cnnn2)c1	none
O=C(N/N=C/c1ccc(F)cc1)c1ccccc1	none
